One block for each compound: values may come before it.
What was measured:
[1] = target: T1, C-C chemokine receptor type 4 (Homo sapiens, UniProt P51679); experiment: Antagonist activity at human CCR4 expressed in rat chem-5 cells assessed as inhibition of CCL22-induced calcium flux measured at 2.5 secs time interval for 45 secs by fluorescence assay; format: functional, cell-based
T1 sequence (P51679 whole entry): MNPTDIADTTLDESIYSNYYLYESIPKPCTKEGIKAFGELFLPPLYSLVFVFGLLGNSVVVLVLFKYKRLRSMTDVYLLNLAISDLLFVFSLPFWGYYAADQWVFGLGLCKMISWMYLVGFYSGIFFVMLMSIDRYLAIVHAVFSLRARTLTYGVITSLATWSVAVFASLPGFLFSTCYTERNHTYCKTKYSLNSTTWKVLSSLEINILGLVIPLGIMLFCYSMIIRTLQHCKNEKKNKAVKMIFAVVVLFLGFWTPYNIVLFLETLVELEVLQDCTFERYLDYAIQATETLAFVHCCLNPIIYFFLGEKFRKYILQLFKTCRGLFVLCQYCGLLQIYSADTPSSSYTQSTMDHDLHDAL
Summary of the method: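 Calcium flux functional readout of CCR4 antagonism, run without serum; IC50 reported.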

[2] = Hepatic clearance in rat at 0.5 mg/kg, iv; format: ADME, organism-based; details: in vivo
[3] = AUCinfinity in rat at 0.5 mg/kg, iv; format: ADME, organism-based; parameters: dose 0.5 mg/kg, route intravenous, time infinity; details: in vivo
Cytochrome P450 1A2 = target: T2, Cytochrome P450 1A2 (Homo sapiens, UniProt P05177); experiment: Inhibition of CYP1A2 (unknown origin); format: ADME
T2 sequence (P05177 whole entry): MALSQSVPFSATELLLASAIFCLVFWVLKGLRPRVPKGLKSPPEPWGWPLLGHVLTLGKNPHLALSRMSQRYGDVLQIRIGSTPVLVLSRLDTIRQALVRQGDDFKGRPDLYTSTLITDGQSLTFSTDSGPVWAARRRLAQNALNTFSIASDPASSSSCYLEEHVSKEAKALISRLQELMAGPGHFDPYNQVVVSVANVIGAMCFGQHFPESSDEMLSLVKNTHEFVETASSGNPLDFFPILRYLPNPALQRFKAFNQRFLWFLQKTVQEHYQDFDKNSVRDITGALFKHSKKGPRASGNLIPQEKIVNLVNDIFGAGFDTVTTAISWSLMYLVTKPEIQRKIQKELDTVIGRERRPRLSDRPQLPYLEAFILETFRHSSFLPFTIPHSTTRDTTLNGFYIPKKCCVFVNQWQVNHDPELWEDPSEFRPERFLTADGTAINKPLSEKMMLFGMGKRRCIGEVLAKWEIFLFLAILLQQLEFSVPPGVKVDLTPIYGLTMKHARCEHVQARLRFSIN
Summary of the method: (§1)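 CYP inhibition tested against 1A2, 2C9, 2C19, 2D6 and 3A4; IC50 in μM.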

[4] = Hepatic clearance in dog at 0.5 mg/kg, iv or 2 mg/kg, po; format: ADME, organism-based, Canis lupus familiaris; details: in vivo
Summary of the method: (§2)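 Cross-species PK (dog, cynomolgus monkey): 0.5 mg/kg IV or 2 mg/kg PO; three animals per group.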

[5] = Stability in human hepatocytes assessed as compound remaining incubated for 60 mins under shaking condition by LC-MS/MS analysis; format: ADME, cell-based, Hepatocyte; details: read-out: Stability
Summary of the method: (§3)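 Human and rat hepatocytes exposed to compound; percent parent remaining reported.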

[6] = Oral bioavailability in cynomolgus monkey at 2 mg/kg, po; format: ADME, organism-based, Macaca fascicularis; details: in vivo; summary of the method: as §2
Cytochrome P450 3A4 = Cytochrome P450 3A4 (Homo sapiens, UniProt P08684); experiment: Inhibition of CYP3A4 (unknown origin); format: ADME; summary of the method: as §1
Cytochrome P450 3A4, sequence (P08684 whole entry): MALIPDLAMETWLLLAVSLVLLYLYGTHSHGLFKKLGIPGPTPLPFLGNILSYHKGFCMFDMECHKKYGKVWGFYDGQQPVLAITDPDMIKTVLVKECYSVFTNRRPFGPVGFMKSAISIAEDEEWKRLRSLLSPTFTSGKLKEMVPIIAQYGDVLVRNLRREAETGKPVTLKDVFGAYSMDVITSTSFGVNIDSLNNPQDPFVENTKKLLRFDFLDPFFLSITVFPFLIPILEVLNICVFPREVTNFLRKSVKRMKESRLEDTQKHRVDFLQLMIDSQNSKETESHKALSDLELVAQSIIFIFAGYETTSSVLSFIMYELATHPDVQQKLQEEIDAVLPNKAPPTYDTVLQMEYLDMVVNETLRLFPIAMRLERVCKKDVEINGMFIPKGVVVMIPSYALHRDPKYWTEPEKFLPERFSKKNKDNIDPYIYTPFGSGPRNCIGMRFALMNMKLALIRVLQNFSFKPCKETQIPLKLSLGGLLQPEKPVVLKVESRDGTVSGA

Mus musculus [7] = experiment: Inhibition of anti-CD3/CD28-stimulated B6-Foxp3 GFP positive mouse T-reg cell migration into tumor of mouse Pan02 cells implanted in C57BL/6 mouse assessed as decrease in number of GFP positive T-reg cells in tumor at 30 mg/kg, po qd treated 24 hrs prior to T-reg cell addition followed by compound dosing for subsequent 4 days and measured on day 6 by flow cytometry relative to control; format: functional; details: C57BL/6, Pan02, po
Summary of the method: (§4)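 Pan02 pancreatic tumor-bearing mice dosed QD for 6 days at 10 or 30 mg/kg. GFP+ induced Treg, made from naive CD4+ T cells of Foxp3-GFP transgenic mice, injected 24 h after first dose. GFP+ Treg counted in tumor and spleen versus vehicle group; plasma level taken 24 h after last dose; one-way ANOVA.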

[8] = Volume of distribution at steady state in mouse; format: ADME, organism-based; details: in vivo, read-out: Vdss
[9] = Terminal half-life in cynomolgus monkey at 0.5 mg/kg, iv; format: ADME, organism-based, Macaca fascicularis; details: in vivo, read-out: beta t1/2 (converted); summary of the method: as §2
[10] = Volume of distribution at steady state in rat at 0.5 mg/kg, iv or 2 mg/kg, po; format: ADME, organism-based; details: in vivo, read-out: Vdss
[11] = Terminal half-life in rat at 0.5 mg/kg, iv; format: ADME, organism-based; details: in vivo, read-out: beta t1/2 (converted)
[12] = AUC(0 to infinity) in rat at 2 mg/kg, po; format: ADME, organism-based; parameters: dose 2 mg/kg, route oral, time infinity; details: in vivo
[13] = Clearance in mouse; format: ADME, organism-based; details: in vivo
[14] = Terminal half-life in dog at 0.5 mg/kg, iv; format: ADME, organism-based, Canis lupus familiaris; details: in vivo, read-out: beta t1/2 (converted); summary of the method: as §2
Cytochrome P450 2C9 = Cytochrome P450 2C9 (Homo sapiens, UniProt P11712); experiment: Inhibition of CYP2C9 (unknown origin); format: ADME; summary of the method: as §1
Cytochrome P450 2C9, sequence (P11712 whole entry): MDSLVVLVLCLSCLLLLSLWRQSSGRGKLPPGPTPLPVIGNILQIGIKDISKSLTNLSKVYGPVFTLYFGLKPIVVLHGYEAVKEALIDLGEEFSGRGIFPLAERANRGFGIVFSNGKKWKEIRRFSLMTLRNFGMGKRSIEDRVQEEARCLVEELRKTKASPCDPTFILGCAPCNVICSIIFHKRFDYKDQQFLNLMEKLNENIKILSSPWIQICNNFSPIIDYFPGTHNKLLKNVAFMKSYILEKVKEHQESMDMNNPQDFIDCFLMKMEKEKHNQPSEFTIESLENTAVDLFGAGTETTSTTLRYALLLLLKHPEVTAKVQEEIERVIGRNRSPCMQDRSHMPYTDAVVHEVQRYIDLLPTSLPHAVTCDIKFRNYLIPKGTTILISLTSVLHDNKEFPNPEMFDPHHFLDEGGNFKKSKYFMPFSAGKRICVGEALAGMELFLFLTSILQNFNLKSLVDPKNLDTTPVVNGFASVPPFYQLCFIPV

[15] = Oral bioavailability in dog at 2 mg/kg, po; format: ADME, organism-based, Canis lupus familiaris; details: in vivo; summary of the method: as §2
Cytochrome P450 2C19 = Cytochrome P450 2C19 (Homo sapiens, UniProt P33261); experiment: Inhibition of CYP2C19 (unknown origin); format: ADME; summary of the method: as §1
Cytochrome P450 2C19, sequence (P33261 whole entry): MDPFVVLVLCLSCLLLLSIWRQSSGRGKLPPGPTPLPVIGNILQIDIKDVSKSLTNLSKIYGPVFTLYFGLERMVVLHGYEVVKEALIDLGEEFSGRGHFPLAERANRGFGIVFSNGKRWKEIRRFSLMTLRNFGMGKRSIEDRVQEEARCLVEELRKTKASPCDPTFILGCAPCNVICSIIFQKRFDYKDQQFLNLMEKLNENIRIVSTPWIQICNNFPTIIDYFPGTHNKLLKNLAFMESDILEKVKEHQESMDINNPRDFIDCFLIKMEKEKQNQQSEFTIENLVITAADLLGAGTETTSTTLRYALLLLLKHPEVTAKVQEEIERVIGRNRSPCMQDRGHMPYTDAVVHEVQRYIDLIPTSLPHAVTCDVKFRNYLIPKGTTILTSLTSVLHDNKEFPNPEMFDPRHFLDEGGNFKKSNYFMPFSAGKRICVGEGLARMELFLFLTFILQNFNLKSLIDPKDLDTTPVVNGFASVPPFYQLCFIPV

Cytochrome P450 2D6 = Cytochrome P450 2D6 (Homo sapiens, UniProt P10635); experiment: Inhibition of CYP2D6 (unknown origin); format: ADME; summary of the method: as §1
Cytochrome P450 2D6, sequence (P10635 whole entry): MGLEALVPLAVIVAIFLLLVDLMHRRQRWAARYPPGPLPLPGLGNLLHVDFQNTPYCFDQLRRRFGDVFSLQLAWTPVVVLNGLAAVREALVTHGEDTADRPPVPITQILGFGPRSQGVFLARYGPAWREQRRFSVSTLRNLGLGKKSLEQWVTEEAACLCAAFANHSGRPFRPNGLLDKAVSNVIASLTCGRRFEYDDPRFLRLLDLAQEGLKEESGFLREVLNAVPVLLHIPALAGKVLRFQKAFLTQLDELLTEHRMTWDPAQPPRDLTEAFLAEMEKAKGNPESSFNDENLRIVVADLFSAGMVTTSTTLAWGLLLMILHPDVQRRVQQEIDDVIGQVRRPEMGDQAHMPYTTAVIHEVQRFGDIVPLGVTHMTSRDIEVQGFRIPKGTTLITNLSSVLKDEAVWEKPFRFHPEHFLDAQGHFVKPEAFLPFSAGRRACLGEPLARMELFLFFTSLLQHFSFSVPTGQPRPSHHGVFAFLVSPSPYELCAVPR

[16] = Oral bioavailability in rat at 2 mg/kg, po; format: ADME, organism-based; details: in vivo
[17] = Hepatic clearance in cynomolgus monkey at 0.5 mg/kg, iv or 2 mg/kg, po; format: ADME, organism-based, Macaca fascicularis; details: in vivo; summary of the method: as §2
[18] = Hepatic clearance in rat at 0.5 mg/kg, iv or 2 mg/kg, po; format: ADME, organism-based; details: in vivo
[19] = Bioavailability in mouse; format: ADME, organism-based; details: in vivo
[20] = Terminal half-life in rat at 0.5 mg/kg, iv or 2 mg/kg, po; format: ADME, organism-based; details: in vivo, read-out: beta t1/2 (converted)
Mus musculus [21] = experiment: Inhibition of anti-CD3/CD28-stimulated B6-Foxp3 GFP positive mouse T-reg cell migration into tumor of mouse Pan02 cells implanted in po dosed C57BL/6 mouse assessed as decrease in number of GFP positive T-reg cells in tumor treated 24 hrs prior to T-reg cell addition followed by daily compound dosing for subsequent 4 days and measured on day 6 by flow cytometry; format: functional, organism-based; summary of the method: as §4
[22] = Stability in rat hepatocytes assessed as compound remaining incubated for 60 mins under shaking condition by LC-MS/MS analysis; format: ADME, cell-based, Hepatocyte; details: read-out: Stability; summary of the method: as §3
[23] = Half-life in mouse; format: ADME, organism-based; details: in vivo

- IC50 [1]: 172 nM
SMILES: Cc1nn([C@H](C)c2ccc(Cl)cc2Cl)c2nc(N3CC[C@H](N4CCC[C@@H]4C)[C@H](C)C3)cnc12

- IC50 [1]: 228 nM
- CLH [2]: 101.7 mL/min/kg
- AUC(0-inf) [3]: 82 ng·h/mL
SMILES: CC1CN(c2cnc3c(C(N)=O)nn(C(C)c4ccc(Cl)cc4Cl)c3n2)CCC1N1CCCCC1 (stereo not drawn)

- IC50 [1]: 670 nM
SMILES: Cc1nn([C@H](C)c2ccc(Cl)cc2Cl)c2nc(N3CC[C@H](N4CCC[C@H]4C(=O)O)[C@H](C)C3)cnc12

- IC50 [1]: 32 nM
SMILES: Cc1nn([C@H](C)c2ccc(Cl)cc2Cl)c2nc(N3CC[C@H](N4CCC[C@H]4CCS(N)(=O)=O)[C@H](C)C3)cnc12

- IC50 (Cytochrome P450 1A2): > 10 µM
- CLH [4]: 10.7 mL/min/kg
- remaining at 1 h [5]: 81%
- bioavailability [6]: 30%
- IC50 (Cytochrome P450 3A4): > 10 µM
- IC50 [1]: 40 nM
- Vd [8]: 5.7 L/kg
- half-life [9]: 594 min
- Vd [10]: 9.8 L/kg
- half-life [11]: 132 min
- AUC(0-inf) [12]: 125 ng·h/mL
- clearance [13]: 12 mL/min/kg
- half-life [14]: 984 min
- IC50 (Cytochrome P450 2C9): > 10 µM
- bioavailability [15]: 75%
- IC50 (Cytochrome P450 2C19): > 10 µM
- IC50 (Cytochrome P450 2D6): > 10 µM
- bioavailability [16]: 28%
- CLH [17]: 11.3 mL/min/kg
- CLH [18]: 74.7 mL/min/kg
- bioavailability [19]: 26%
- half-life [20]: 246 min
- remaining at 1 h [22]: 32%
- half-life [23]: 456 min
SMILES: C[C@@H]1CC(c2cnc3c(C#N)nn([C@H](C)c4ccc(Cl)cc4Cl)c3n2)=CC[C@@H]1N1CCC[C@H]1CO
- inhibition in vivo at 30 mg/kg (Mus musculus [7]): 100%
- inhibition (Mus musculus [21]): Dose-dependent effect

- IC50 [1]: 47 nM
SMILES: Cc1nn([C@H](C)c2ccc(Cl)cc2Cl)c2nc(N3CC[C@H](N4CCC[C@H]4C)[C@H](C)C3)cnc12

- IC50 [1]: 41 nM
SMILES: Cc1nn([C@H](C)c2ccc(Cl)cc2Cl)c2nc(N3CC[C@H](N4CCC[C@H]4CCC#N)[C@H](C)C3)cnc12

- IC50 [1]: 42 nM
SMILES: Cc1nn([C@H](C)c2ccc(Cl)cc2Cl)c2nc(N3CC[C@H](N4CCCCC4)[C@H](C)C3)cnc12

- IC50 [1]: 384 nM
SMILES: C[C@@H]1CC(c2cnc3c(C#N)nn([C@H](C)c4ccc(Cl)cc4Cl)c3n2)=CC[C@@H]1N1CCC[C@H]1C(C)(C)O

- IC50 [1]: 837 nM
- CLH [2]: 56.7 mL/min/kg
- AUC(0-inf) [3]: 148 ng·h/mL
SMILES: CC1CN(c2cnc3c(C(F)(F)F)nn(C(C)c4ccc(Cl)cc4Cl)c3n2)CCC1N1CCCCC1 (stereo not drawn)

- IC50 [1]: 251 nM
- CLH [2]: 101.7 mL/min/kg
- AUC(0-inf) [3]: 82 ng·h/mL
SMILES: CC1CN(c2cnc3c(C#N)nn(C(C)c4ccc(Cl)cc4Cl)c3n2)CCC1N1CCCCC1 (stereo not drawn)

- remaining at 1 h [5]: 86%
- IC50 [1]: 34 nM
- Vd [8]: 4.9 L/kg
- clearance [13]: 1.17 mL/min/kg
- bioavailability [19]: 27%
- remaining at 1 h [22]: 72%
- half-life [23]: 1820 min
SMILES: C[C@@H]1CC(c2cnc3c(C#N)nn([C@H](C)c4ccc(Cl)cc4Cl)c3n2)=CC[C@@H]1N1CCC[C@H]1C

- remaining at 1 h [5]: 97%
- IC50 [1]: 54 nM
- remaining at 1 h [22]: 71%
SMILES: C[C@@H]1CC(c2cnc3c(C#N)nn([C@H](C)c4ccc(Cl)cc4Cl)c3n2)=CC[C@@H]1N1CCC[C@H]1C(N)=O

- IC50 [1]: 803 nM
SMILES: Cc1nn([C@H](C)c2ccc(Cl)cc2Cl)c2nc(N3CC[C@@H](N4CCCCC4)[C@@H](C)C3)cnc12
